# pIC50: −log10 of the molar value. Active and inactive are the calls of the source. The rule behind the calls is not given here.
# How the values were obtained:
# [1] = tested on: Plasmodium falciparum; assay: Antimalarial activity against asexual blood stages of Plasmodium falciparum 3D7 infected in human erythrocytes incubated for 3 days by ELISA; type: functional, organism-based; conditions: 3D7, 72 h
# How it was run: (§1)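 Asexual blood-stage P. falciparum cultured in human erythrocytes; growth measured by HRP2 double-site sandwich ELISA. IC50 values are the mean of two independent double determinations.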
# [2] = tested on: Plasmodium falciparum; assay: Antimalarial activity against asexual blood stages of Plasmodium falciparum Dd2 infected in human erythrocytes incubated for 3 days by ELISA; type: functional, organism-based; conditions: Dd2, 72 h; how it was run: as §1
# [3] = target: T1, 1-deoxy-D-xylulose 5-phosphate reductoisomerase, apicoplastic (Plasmodium falciparum (isolate 3D7)) (UniProt Q8IKG4); assay: Inhibition of recombinant Plasmodium falciparum IspC expressed in Escherichia coli using 1-deoxy-D-xylulose 5-phosphate as substrate preincubated for 2 days followed by substrate addition in presence of Tris HCL at pH 7.6 by photometric assay
# T1 sequence (whole entry): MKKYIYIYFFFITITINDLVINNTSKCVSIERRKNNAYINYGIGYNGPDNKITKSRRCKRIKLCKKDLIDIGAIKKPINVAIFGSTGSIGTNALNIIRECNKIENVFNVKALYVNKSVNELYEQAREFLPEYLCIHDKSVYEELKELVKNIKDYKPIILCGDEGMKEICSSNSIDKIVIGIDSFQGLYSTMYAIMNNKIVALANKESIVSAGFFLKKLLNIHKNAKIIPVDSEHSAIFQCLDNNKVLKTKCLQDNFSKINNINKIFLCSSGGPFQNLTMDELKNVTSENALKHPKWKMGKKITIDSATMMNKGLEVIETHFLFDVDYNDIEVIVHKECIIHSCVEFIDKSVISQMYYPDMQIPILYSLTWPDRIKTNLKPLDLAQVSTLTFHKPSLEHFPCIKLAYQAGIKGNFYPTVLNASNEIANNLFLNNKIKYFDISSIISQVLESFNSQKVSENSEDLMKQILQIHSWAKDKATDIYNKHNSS
# How it was run: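 Racemate or single enantiomer (0.6–0.7 mM) held in 100 mM Tris-HCl pH 7.6 with 0.02% NaN3 at 22–23 °C. Aliquots taken at 0, 24 and 48 h and frozen at −80 °C. All aliquots then assayed in parallel for IC50 against P. falciparum IspC: 340 nm NADPH read-out with 0.5 mM DXP.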
# [4] = target: T1, 1-deoxy-D-xylulose 5-phosphate reductoisomerase, apicoplastic (Plasmodium falciparum (isolate 3D7)); assay: Inhibition of recombinant Plasmodium falciparum IspC expressed in Escherichia coli using 1-deoxy-D-xylulose 5-phosphate as substrate preincubated for 7 days followed by substrate addition in presence of Tris HCL at pH 7.6 by photometric assay
# [5] = tested on: HeLa; assay: Cytotoxicity against human HeLa cells assessed as reduction in cell viability incubated for 24 hrs by neutral red assay; type: cell-based
# How it was run: (§2)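 Cytotoxicity on HeLa monolayers quantified spectrophotometrically, given as the mean of two independent double determinations. SI is HeLa IC50 divided by the P. falciparum 3D7 IC50.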
# [6] = Selectivity index, ratio of IC50 for human HeLa cells to IC50 for Plasmodium falciparum 3D7; type: toxicity; conditions: read-out: Ratio IC50; how it was run: as §2
# [7] = Stability of compound in pH 7.6 PBS buffer assessed as parent compound remaining incubated for 72 by HPLC analysis; type: physicochemical
# How it was run: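 Compound dissolved at 1 mg/mL in phosphate buffer pH 7.6 (Ph. Eur.) and shaken at room temperature for 72 h. Samples at 0, 1, 3, 6, 24 and 72 h (n = 3) run by C18 reversed-phase HPLC with an acetonitrile/water gradient containing 0.1% TFA. Decomposition taken from the loss of peak area at 254 nm.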
# [8] = Apparent permeability in human Caco2 cells by LC-MS/MS analysis; type: ADME, cell-based; conditions: Caco-2
# How it was run: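 Compound applied to a polarized Caco2 monolayer. Concentrations measured over time by LC-MS/MS in donor medium, acceptor medium and cells; Papp calculated. Atenolol served as a reference compound.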
# [9] = tested on: Acinetobacter baumannii; assay: Antimicrobial activity against Acinetobacter baumannii ATCC BAA747 incubated for 18 hrs by microbroth dilution assay; type: functional; conditions: ATCC BAA747, 18 h
# [10] = tested on: Acinetobacter baumannii; assay: Antimicrobial activity against Acinetobacter baumannii ATCC BAA 1605 incubated for 18 hrs by microbroth dilution assay; type: functional; conditions: ATCC BAA 1605, 18 h
# [11] = tested on: Escherichia coli; assay: Antimicrobial activity against Escherichia coli ATCC 25922 incubated for 18 hrs by microbroth dilution assay; type: functional; conditions: ATCC 25922, 18 h
# [12] = tested on: Escherichia coli; assay: Antimicrobial activity against Escherichia coli ATCC BAA 2469 incubated for 18 hrs by microbroth dilution assay; type: functional; conditions: ATCC BAA 2469, 18 h
# [13] = tested on: Klebsiella pneumoniae; assay: Antimicrobial activity against Klebsiella pneumoniae ATCC 13883 incubated for 18 hrs by microbroth dilution assay; type: functional; conditions: ATCC 13883, 18 h
# [14] = tested on: Klebsiella pneumoniae; assay: Antimicrobial activity against Klebsiella pneumoniae ATCC 700603 incubated for 18 hrs by microbroth dilution assay; type: functional; conditions: ATCC 700603, 18 h
# [15] = tested on: Pseudomonas aeruginosa; assay: Antimicrobial activity against Pseudomonas aeruginosa ATCC 27853 incubated for 18 hrs by microbroth dilution assay; type: functional; conditions: ATCC 27853, 18 h
# [16] = tested on: Mycobacterium tuberculosis; assay: Antimycobacterial activity against Mycobacterium tuberculosis H37Rv incubated for 5 days by resazurin dye based assay; type: functional; conditions: 120 h
Structure (SMILES),pIC50 [1],pIC50 [2],inhibition [3],inhibition [4],pIC50 [5],selectivity ratio [6],Stability [7] [%],Papp [8] [×10⁻⁶ cm/s],MIC [9] [µM],MIC [10] [µM],MIC [11] [µM],MIC [12] [µM],MIC [13] [µM],MIC [14] [µM],MIC [15] [µM],MIC [16] [µM]
CN(O)C(=O)CS[C@@H](c1ccccc1)P(=O)(O)O,7.06,6.85,Active,Active,,,,,,,,,,,,
CN(O)C(=O)CS[C@H](c1ccccc1)P(=O)(O)O,< 3.89,< 3.89,Active,Active,,,,,,,,,,,,
CN(O)C(=O)CSC(c1ccccc1)P(=O)(O)O (racemic),6.72,6.59,,,< 3.00,> 37000,> 95,0.14,> 100,> 100,> 100,> 100,> 100,> 100,> 100,> 100

# Source: ChEMBL document CHEMBL4406820, “Novel reverse thia-analogs of fosmidomycin: Synthesis and antiplasmodial activity” (Eur J Med Chem, 2019)
